NR3A LBD binder = modulators (binders) of human NR3A ligand-binding domain. NR3A LBD differential scanning fluorimetry, Tm shift; 0% = protein alone, 100% = glycine-bound protein. Tm shift relative to glycine control, % at 25 µM. 2.5% of 340,000 active. AID 1259313;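 active = melting temperature shift of at least 10% of the positive control shift, at one fixed dose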
MPTP block = inhibitors of mitochondrial permeability transition pore; isolated mouse mitochondria, Ca2+ swelling absorbance, 30 min; inhibition, % at 10 µM; 1.4% of 360,000 active; AID 602449;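 active = inhibition of 50% or more, scaled per plate between neutral and stimulator controls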;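 note: 0% = DMSO wells given calcium and 100% = 1 mM EGTA wells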
TbMetRS inhib = blocks T. brucei methionyl-tRNA synthetase activity; purified T. brucei MetRS, ATP depletion, Kinase-Glo luminescence; inhibition, % at 11.9 µM; 0.4% of 360,000 active; AID 624268;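 active = inhibition above a per-plate cutoff of the control wells' mean inhibition plus 3 SD, cut at about 5.5% in these data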;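 note: 0% = DMSO wells median and 100% = median of wells with control inhibitor compound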
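Test system – parasite MetRS enzyme · Reagent – substrates ATP, L-methionine and bulk Escherichia coli tRNA · Doses – 11.9 µM compound single dose, 0.9% DMSO · Times – 15 min enzyme-compound preincubation, 2 h reaction, 10 min detection, 25 °C · Signal – Kinase-Glo luminescence, ATP depletion format · Controls – DMSO-only wells as low control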
WT yeast gro inh = growth inhibition of WT yeast, mitochondrial fusion screen | mitochondrial fusion phenotypic screen, WT strain | inhibition, % at 10 µM | 2.1% of 190,000 active | AID 1362; in the data active = inhibition above about 58%; tested in S. cerevisiae
EBV gp42 inh = inhibitors of Epstein-Barr virus glycoprotein 42 | Q1HVG2 | inhibition, % (tested at 21.74 µM) | 0.42% of 220,000 active | Fluorescence polarization binding assay, mP read-out; in the data active = inhibition above about 50%
Target sequence (Q1HVG2 whole entry, looked up): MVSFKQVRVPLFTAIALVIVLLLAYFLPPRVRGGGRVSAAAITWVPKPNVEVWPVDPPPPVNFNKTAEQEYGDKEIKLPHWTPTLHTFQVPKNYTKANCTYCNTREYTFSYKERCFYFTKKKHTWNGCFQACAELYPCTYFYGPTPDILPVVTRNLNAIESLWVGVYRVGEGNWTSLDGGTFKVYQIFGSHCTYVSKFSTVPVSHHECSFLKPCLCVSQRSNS
CHOP inh = blocks CHOP induction under ER stress | CHO-K1 CHOP-promoter luciferase, tunicamycin-induced, 15-18 h | 3.8% of 220,000 active | inhibition, % at 10 µM;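 active = compounds that reduced the stress-induced luciferase reporter signal by more than about 70% of percent inhibition, limit read from the data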;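 note: 0% = tunicamycin plus vehicle and 100% = wells without tunicamycin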
CHOP confirm = confirmation of CHOP induction inhibitors; shares compounds with CHOP inh; CHO-CHOP promoter luciferase reporter, tunicamycin-induced, luminescence; 45% of 2,100 active; inhibition, % at 10 µM;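 active = mean of three repeat readings of reporter signal inhibition above a set limit, cut at about 70% in these data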;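 note: 0% = tunicamycin plus vehicle and 100% = wells lacking tunicamycin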
Starred values were filed as active, the others as inactive; nt = not tested or not shown. In the library only some 6.4% were active in any assay of this set; here they are far more common.

SMILES	NR3A LBD binder	MPTP block	TbMetRS inhib	WT yeast gro inh	EBV gp42 inh	CHOP inh	CHOP confirm
O=[N+]([O-])c1cc2oc3c(c2c(C=NCc2ccccc2)c1O)CCCC3	-2	0	1	14	-71	99*	8
COC(=O)CSc1ncnc2c1cnn2Cc1ccccc1	2	-2	0	-8	-3	-7	nt
Cc1oc(=O)c(NC(=O)c2cccc(Cl)c2)cc1C(=O)c1ccccc1	1	6	0	57	-11	104*	64
NC(=O)c1ccc(C(F)(F)F)n(Cc2ccc(Cl)cc2)c1=O	-10	1	-1	1	9	97*	82*
CN(C(=O)CCc1nnc(Cc2ccc(-c3ccccc3)cc2)o1)C1CCOCC1	-1	2	0	-2	-11	18	nt
COc1ccc(CCN2C(=O)c3[nH]nc(-c4ccccc4O)c3C2c2cccc(Cl)c2)cc1 (stereo not given)	15*	11	-1	-8	-2	104*	88*
COc1ccc(-c2cc(C(F)(F)F)nc(SCC(=O)Nc3ccc4c(c3)OCO4)n2)cc1	-4	2	1	1	-29	99*	66
CCOC(=O)c1cccc(NC(=O)CSc2nnc(COc3ccccc3C)o2)c1	-4	8	0	-7	-2	108*	12
O=C(Nc1cccc(Cl)c1)C1CCCN(S(=O)(=O)c2ccc(F)cc2)C1 (stereo not given)	-9	-2	0	20	-2	99*	42
O=C(CSc1nc(C2CC2)nc2c1cnn2-c1ccccc1)Nc1c[nH]c(=O)[nH]c1=O	-1	0	-2	-3	11	96*	48
O=S(=O)(Nc1ccc(Cc2ccncc2)cc1)c1ccc(Cl)c(Cl)c1	-2	0	-2	nt	9	103*	54
CCOc1ccc2nc(NC(=O)CSc3nc4c(c(=O)n(C)c(=O)n4C)n3C(C)C)sc2c1	-1	4	0	23	-5	105*	84*
FC(F)Oc1ccc(NC(=S)Nn2cnnc2)cc1	7	1	0	27	-8	2	nt
Cc1cc(NC(=O)CSc2ccc(-c3nc4cc(C)c(C)cc4[nH]3)cn2)no1	6	0	0	6	-42	104*	15
Cc1ccc(OCc2nc(C#N)c(NCCCn3ccnc3)o2)cc1	1	1	2	1	-4	-7	nt
Cc1ccc(C(=O)c2c(C)oc3c2C(=O)C(=O)c2ccccc2-3)cc1	0	0	0	57	-3	115*	50
O=C1CC(N2CCC(c3nc4ccccc4[nH]3)CC2)C(=O)N1c1cccc(F)c1 (stereo not given)	-1	0	2	-1	-12	-9	nt
N#CC1=C(N)Oc2n[nH]c(-c3cccs3)c2C1C1CCCCC1 (stereo not given)	-21	2	-2	12	10	104*	37
Cc1ccc(C)c(NC(=O)c2cc(-c3ccccc3O)n[nH]2)c1	5	0	-1	nt	nt	nt	nt
Cc1ccc(-c2nc(C(Cl)Cl)c3ccccc3n2)cc1	4	3	0	nt	-18	103*	100*
O=C(c1ccccc1F)N(Cc1ccc(F)cc1)C1CCS(=O)(=O)C1 (stereo not given)	1	-2	0	-5	-21	30	nt
CC(=O)Cc1nsc(NC(=O)c2ccc(-c3cc(C(F)(F)F)ccc3Cl)o2)n1	0	35	0	6	-10	43	nt
CCN(CC)CCn1c(SCC(=O)Nc2ccc(F)cc2)nc2c(sc3ccccc32)c1=O	nt	nt	nt	3	-3	104*	90*
Fc1ccc(-n2nnnc2-c2cnc(-c3cccs3)nc2C(F)(F)F)cc1	-5	18	-1	56	-11	105*	121*
COc1ccc(-c2cc(C(=O)NCC(c3ccccc3)N(C)C)c3ccccc3n2)cc1OC (stereo not given)	0	1	-1	nt	nt	nt	nt
SMILES	NR3A LBD binder	MPTP block	TbMetRS inhib	WT yeast gro inh	EBV gp42 inh	CHOP inh	CHOP confirm
Cn1ncc2c(O/N=C(\N)c3ccc(C(C)(C)C)cc3)ncnc21	3	5	-1	nt	-8	99*	85*
O=c1cc(C(Cl)(Cl)Cl)oc2c1ccc1ccccc12	2	-1	0	78*	-4	100*	-10
COc1cc(OC)c(C2=NOC(C(=O)Nc3ccc4c(c3)OCO4)C2)cc1Cl (stereo not given)	-8	-3	0	17	5	-6	nt
Cc1c(C(=O)Nc2ccccc2)cn2c(nc3ccccc32)c1C#N	-1	0	-1	7	-22	19	nt
Cc1cccc(Cn2cc(/C=C/[N+](=O)[O-])c3ccccc32)c1	-6	7	-1	-20	-9	102*	-28
COc1ccc(/C=C(/C(=O)c2cccs2)N2C=CC=CC2=C(C#N)C#N)cc1	1	-2	0	0	-8	105*	109*
CCS(=O)(=O)NCc1ccc2[nH]c3c(c2c1)CCCC3	nt	nt	nt	1	12	-3	nt
Cc1cccc(Cn2cnc3c(nnn3Cc3ccccc3F)c2=O)c1	-1	0	0	-6	-4	4	nt
CCOC(=O)COn1c(=O)c(-c2ccco2)[n+]([O-])c2ccccc21	4	-3	0	-31	-7	17	nt
COc1cc(OC)cc(C(=O)N[C@H](C(=O)Nc2nc(-c3ccc(OC)c(OC)c3)cs2)C(C)C)c1	-3	8	0	nt	-15	101*	56
CC1(C)Cc2c(c(N3CCOCC3)nc3sc4c(N5CCOCC5)nnnc4c23)CS1	nt	nt	nt	-1	-10	15	nt
Cc1ccc(Cn2nc(C)c(NC(=O)c3cc(-c4ccc5c(c4)OCO5)on3)c2C)cc1	-1	nt	nt	20	-18	106*	68
CC(C)COc1ccc(/C(=N/O)c2ccccc2)cc1	1	3	-1	55	-6	107*	92*
Cc1nc(NC(=O)c2cc3ccccc3o2)sc1C	-3	0	0	nt	nt	nt	nt
Cc1nc2ccccc2n1-c1ccccc1	-1	-1	0	8	-13	21	nt
O=C(COc1ccc(Cl)cc1)N(Cc1ccccc1)c1nc(-c2ccccc2)cs1	-2	2	0	-1	-4	103*	54
O=C(CCl)N(c1ccc(Cl)cc1)c1c[nH]c2ccccc12	-6	14	-1	14	-10	nt	119*
O=C(Nc1cccc(Cl)c1)NC1CC2CCC(C1)N2Cc1ccco1 (stereo not given)	1	-1	0	-13	-2	4	nt
Cc1ccc(C(=O)C=Cc2cccc(C)c2)cc1	2	2	0	nt	nt	nt	nt
CCC(=O)Nc1ccc(-c2csc(NNC(C)=O)n2)cc1	-2	1	-1	3	-8	3	nt
C(=N\Nc1nc(Nc2ccccc2)nc(Nc2ccccc2)n1)/c1cccnc1	27*	1	0	83*	-8	97*	41
Cc1ccc(SCc2ccc(C(=O)Nc3cc([N+](=O)[O-])ccc3C)cc2)cc1	-3	25	0	22	-1	-9	nt

Bioassay records deposited in PubChem by several laboratories.
